Source: ChEMBL document CHEMBL4513216, “Probing the Open Global Health Chemical Diversity Library for Multistage-Active Starting Points for Next-Generation Antimalarials” (ACS Infect Dis, 2020)

Test: Toxicity liver stage against HepG2, at 10uM
Format: cell-based
Parameters: test concentration 10 uM, cell line HepG2-A16-CD81EGFP
Details: human, HepG2-A16-CD81EGFP cells; read-out: INHIBITION
Summary of the method: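 Uninfected HepG2-A16-CD81EGFP cells, 3 × 10^3 per well, 1536-well, plated on prespotted compound at 10 μM final, parasite-free screening media added to match infected plates; puromycin 10 μM positive, DMSO 0.5% negative; run in parallel with 48 h PbLuc assay at 37 °C, 5% CO2; viability by CellTiter-Glo luminescence, normalized to controls.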

| Compound | cytotoxicity at 10 µM |
| --- | --- |
| CCN(CCOc1ccc(F)cc1)C(=O)c1ccncc1Cl | -3.35% |
| COCC(=O)N1CCCC(C(=O)N(C)CCCc2cnn(C)c2)C1 (stereo not drawn) | -137% |
| Cn1nnc2c1C(COCc1ccccn1)CN(Cc1ccoc1)C2 (stereo not drawn) | 5.94% |
| Cc1ccn(CCC(=O)N2CCOC(c3nc(-c4cccs4)no3)C2)n1 (stereo not drawn) | 7.03% |
| O=C(CN1CCC(N2CCNC2=O)CC1)NCC(F)(F)F | -3.35% |
| O=C(CCc1nc2cccnc2[nH]1)NCc1cccnc1 | 7.72% |
| CC(C)CN(C(=O)COc1ccc(C(N)=O)cc1)C1CCN(C)CC1 | -3.24% |
| COc1cc(N2C[C@H](OCc3cccnc3)[C@H]3OCCC[C@H]32)ncn1 | 4.13% |
| O=C(C[S+]([O-])Cc1ccc(F)cc1)N1CCc2sccc2C1 (stereo not drawn) | -3.86% |
| O=C1N(CCO)CCCC12CCN(Cc1nnc(C3CC3)o1)C2 (stereo not drawn) | 5.27% |
| Cc1nc(C)c(C(=O)N2CCC(O)(Cn3ccc4ccncc43)CC2)s1 | -21.7% |
| CC(CNC(=O)NCc1ccco1)N1CCc2sccc2C1 (stereo not drawn) | -11.5% |
| CC1CCN(S(=O)(=O)NC2CCCCNC2=O)CC1 (stereo not drawn) | 14% |
| Cc1cccc(C)c1C(=O)N1C[C@@H](CN2CCOCC2)[C@@H](CO)C1 | 0.0453% |
| Cn1cc(NC(=O)N2CCC(NS(C)(=O)=O)CC2)ccc1=O | -7.05% |
| COc1cccc2c1OCC(CNC(=O)Cc1csc(C(C)=O)c1)C2 (stereo not drawn) | -146% |
| O=C(CCc1cc2n(n1)CCCN(C(=O)c1ccccn1)C2)NC1CC1 | -13.7% |
| Cc1cnn(CCCOc2ccc3c(c2)OCO3)c1 | 8.4% |
| Fc1cccc(C2CCCN2Cc2nnnn2C2CC2)c1 (stereo not drawn) | 2.8% |
| CCCNC(=O)Cn1cc(-c2ccccc2)cn1 | -0.553% |
| O[C@@]1(c2ccccn2)CC[C@H]2CN(Cc3ccccn3)C[C@H]21 | -4.97% |

| Compound | cytotoxicity at 10 µM |
| --- | --- |
| O=c1[nH]c2cn(-c3cccc(F)c3)c(=O)n2[nH]1 | -0.687% |
| c1ccc(-c2noc(CN3CCOC(Cn4cccn4)C3)n2)nc1 (stereo not drawn) | -15% |
| COCC(=O)N1CCCC(c2noc3nc(C)cc(C(F)(F)F)c23)C1 (stereo not drawn) | -2.25% |
| CCc1ncncc1C(=O)N1CCN(Cc2ccco2)CC1 | -4.91% |
| COCCN(Cc1ccc(OC)nc1)Cc1cccs1 | -7.28% |
| CC1(C)CN(C(=O)c2ccc3nncn3c2)CCS1 | -4.5% |
| CN1CCCc2cc(CNC(=O)c3ccc(-n4cnnc4)cc3)ccc21 | -4.9% |
| Cc1cccnc1NCCNc1cc(C(C)C)nc2ccnn12 | -5.29% |
| CC(C)(C)NC(=O)c1cccc(CN2CCS(=O)(=O)CC2)c1 | 4.5% |
| CCn1ccnc1C1CCN(c2ncnc3ccsc23)CC1 | 5.31% |
| Cc1c(C(=O)N(CCN(C)C)Cc2ccccn2)oc2ccccc12 | 14.4% |
| CC(C)N1CC(C(=O)NCc2ccnc(-n3cccn3)c2)CC1=O (stereo not drawn) | -2.5% |
| CNC(=O)[C@H]1CO[C@H]2CCN(Cc3ccc4ccccc4n3)C[C@H]2C1 | 8.05% |
| CCOCCCNC(=O)Cc1cccs1 | -10.2% |
| CN(C)Cc1n[nH]c2c1CCN(Cc1cccs1)C2 | 1.63% |
| CCCc1nnc([C@H]2CCN(Cc3ncc[nH]3)C2)o1 | -1.63% |
| COCCN1CCc2cc(C(=O)NCC3CC3)c(NC(C)C)nc2CC1 | 73.6% |
| CC(=O)Nc1nc(CN2CCOC(Cn3cncn3)C2)cs1 (stereo not drawn) | -27.5% |
| CC(C)c1ncc(CN2CCCC2c2[nH]ncc2C(=O)N(C)C)cn1 (stereo not drawn) | 0.974% |
| CCOCC(=O)N1CCC(Cc2nnc(SC)n2C)CC1 | -53% |
| Cc1ccc(C2COCCN2C(=O)c2cccc(N(C)C)c2)o1 (stereo not drawn) | 8.99% |

| Compound | cytotoxicity at 10 µM |
| --- | --- |
| CC(C)c1nsc(N2CCn3c(nnc3-c3ccccc3)C2)n1 | -13.9% |
| COCC(=O)N1CCc2nc(C)nc(NC(C)C)c2CC1 | -102% |
| CC(=O)N1CCC1c1cc(N2CCNC(=O)C2)nc(C)n1 (stereo not drawn) | -1.62% |
| CC(=O)N1CCOC[C@H](Oc2ccc(C(F)(F)F)cc2)C1 | 2.65% |
| c1ccc(-c2cc(CC3(NCc4ncc[nH]4)COC3)no2)cc1 | 2.05% |
| CCOCC(=O)N1CCCC2(CCN(c3ccccc3)C2=O)C1 (stereo not drawn) | 2.02% |
| CCc1ncc2c(n1)CN(Cc1cnc(C)cn1)CC2 | -7.51% |
| CCn1nccc1C(=O)Nc1nc(C)c(C(C)=O)s1 | 1.28% |
| CCN(CC)C(=O)[C@@H]1C[C@H](N)CN1c1nnc(-c2ccccc2)s1 | -51.7% |
| CNC(=O)NC(=O)CCN1CCN(c2ccc(C(=O)OC)cc2)CC1C (stereo not drawn) | -17.8% |
| Nc1c(N2CCOCC2)ncnc1N1CCOCC1 | -1.31% |
| COc1cc(CN(C(=O)Nc2cccnc2OC)C2CC2)ccc1O | -2.14% |
| CN(C(=O)c1ccc(C#N)cc1)C1CCN(c2ccccn2)CC1 | -7.56% |
| CN1CCC(c2cccc(NCc3ccncc3)n2)CC1 | 6.08% |
| CCc1c(C)nc2n(c1=O)CC(C(=O)Nc1ncccc1C)CS2 (stereo not drawn) | 7.14% |
| Cc1ccc(O[C@@H]2C[C@H]3CN(C(=O)Cc4ccccn4)CCN3C2)cc1 | -59% |
| c1cnc(N2CCC3(CCN(CC4CCOC4)C3)CC2)nc1 (stereo not drawn) | -0.877% |
| CC(C)CN1CCC2(CCN(Cc3ccsc3)CC2)C1=O | 5.24% |
| Cc1cnc(CN2CCN(c3ccnc(-c4ccccc4)n3)CC2)cn1 | 3.61% |
| Cc1noc(NC(=O)c2ccc(Br)s2)n1 | -1.35% |
| Cc1noc(C2CCCN(C(=O)c3ccc(F)cc3F)C2)n1 (stereo not drawn) | 2.01% |

| Compound | cytotoxicity at 10 µM |
| --- | --- |
| CCC[C@@H]1CN(c2ncnc3sccc23)C[C@H]1NS(C)(=O)=O | -1.25% |
| O=C(c1ccoc1)N1CCn2cnc(COCC3CC3)c2C1 | -71.9% |
| CCn1ccnc1CN1CCN(c2nccc(OC)n2)CC1C (stereo not drawn) | -17.9% |
| CN1CCCc2cc(-c3cncn3CCNC3CCS(=O)(=O)C3)ccc21 (stereo not drawn) | -2.42% |
| CCCc1n[nH]c(C2CN(C(=O)c3cccnc3N(C)C)CCO2)n1 (stereo not drawn) | -2.91% |
| Cc1cc(C(=O)NCc2cccnc2N2CCCC(O)C2)c(C)o1 (stereo not drawn) | 16.3% |
| COc1ccc(CNC(C)c2cn[nH]c2C)cc1 (stereo not drawn) | 6.1% |
| O=C(Nc1cccc(F)c1)C1CCN(Cc2noc(C3CC3)n2)CC1 | 13.2% |
| Cc1ccc(Cl)c(CN2CCC3(CC2)C(C(=O)O)CC(=O)N3C)c1F (stereo not drawn) | 2.64% |
| Cc1cccc2c1nc(CCO)n2-c1ccc(NS(C)(=O)=O)nc1 | 2.34% |
| Cc1nccn1C1CCCN(C(=O)c2cnn(C)c2C2CC2)C1 (stereo not drawn) | -5.92% |
| O=C(CNCCn1cccn1)NCC1(c2ccccc2)CCC1 | -26.7% |
| CCCn1c(C)c(CC(=O)NC(C)(C)CO)c2c1CC(C)(C)CC2=O | -8.97% |
| Cc1cc(N2CCN(CCO)CC2)nc(-c2ccncc2)n1 | -1.25% |
| Cc1ccc(F)cc1C(=O)N1CCOCC12CCCC2 | -8.68% |
| Cc1cc(C(=O)N2C[C@@H](CN3CCCCC3)[C@@H](CO)C2)ccc1O | 0.251% |
| CC(C)c1noc(C(C)S(=O)(=O)CC(=O)N2CCCC2)n1 (stereo not drawn) | 4.23% |
| CC(C(=O)N1CCN(C(=O)c2ccc(F)cc2)CC1)n1ccnc1 (stereo not drawn) | -2.2% |
| Cc1ccc(-c2nn(-c3cccc(F)c3)cc2CN(C)CCO)o1 | 11.6% |
| CS(=O)(=O)N1CCc2sc(C(=O)NCCc3ccccn3)cc21 | -0.464% |
